Laboratory results from publication PMC8209782 (Bioorganic & medicinal chemistry, 2020).

Tests used:
[1] = test system: other kallikreins; experiment: Protease panel assay; type: biochemical, human; conditions: up to 10 μM
Outline: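 Human kallikreins in a 23-protease panel run by a contract lab, with enzyme conditions tabulated in the supplement. […] Fluorogenic AMC peptide substrates; fluorescence increase followed as a time course. The initial linear slope (signal/min) was used to derive IC50.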

[2] = target: T1, HNE (Homo sapiens, UniProt P08246); experiment: In vitro HNE enzyme assay with pNa substrate; type: biochemical
T1 sequence (P08246 30-267): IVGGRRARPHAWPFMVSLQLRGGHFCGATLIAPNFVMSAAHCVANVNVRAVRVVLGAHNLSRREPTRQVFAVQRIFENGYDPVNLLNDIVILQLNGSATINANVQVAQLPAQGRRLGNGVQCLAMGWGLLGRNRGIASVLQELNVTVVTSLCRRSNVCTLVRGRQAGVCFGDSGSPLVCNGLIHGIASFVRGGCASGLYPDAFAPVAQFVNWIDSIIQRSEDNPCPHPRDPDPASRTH

SMILES: C/C=C1\NC(=O)[C@@H](NC(=O)[C@@H](NC(=O)[C@H](C)NC(=O)C/C(C)=C/Cl)[C@@H](C)CC)[C@@H](C)OC(=O)[C@H](C(C)C)NC(=O)[C@H](Cc2ccc(O)cc2)N(C)C(=O)[C@H](Cc2ccccc2)N2C(=O)[C@H](CC[C@H]2O)NC1=O [Tutuilamide A]
- effect on other kallikreins (selectivity profiling) [1]: without affecting
- fold less active than lyngbyastatin 7 against HNE [2]: 1.5 fold
